One data set relates to Reovirus sp. As to the kind of experiment: Antiviral activity against Reovirus in CIK cells assessed as inhibition of virus-induced cytopathogenicity. Type of data set: functional, organism-based. Put shortly: (§1)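 Cells seeded at 2 × 10⁵ per well 24 h before use (BHK-21 for GETV, H9 for HIV, CIK for Reovirus, 983A for adenovirus, Veto for measles virus). Infected at a dose giving 100% cytopathic effect at 3 dpi; virus premixed with compound at final 100, 50, 10, 3, 2, 1.5, 1, 0 nM. Infected and uninfected untreated controls on each plate.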
(In general: Cytopathic effects are the visible damage that an infection or toxin causes in cultured cells.)

The test system of data set [1] is Sindbis virus. The experiment in a line: Reduction of Sindbis virus infection-induced mortality rate in newborn BALB/c mouse assessed as long term survivors at 100 mg/kg. The data set is classed as functional. Put shortly:
(§2)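 Newborn BALB/c mice, 2–3 days old, ≈2 g, were inoculated intracerebrally with 20 μl medium holding 100 × LD50 SINV. Compound (20 μl, 5, 50 or 100 mg/kg BW) was mixed into the inoculum. There were 11 mice per group, counted at 3–7 days. Virus-alone and compound-alone controls were included.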

A short description of data set [2]: Cytotoxicity against hamster BHK21 cells. Type of data set: cell-based, Mesocricetus auratus, BHK-21.
Data set [3] in a line: Selectivity index, ratio of CC50 for BHK21 cells to EC50 for Getah virus. To be noted: hamster, read-out: Ratio CC50/EC50. Type of data set: toxicity, cell-based, BHK-21. Put shortly: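 Getah virus was tested on BHK-21 cells seeded at 2 × 10⁵ per well 24 h before use, infected at a dose giving 100% CPE at 3 dpi. Compound was premixed with virus at final 100–0 nM. EC50 was taken as 50% inhibition of cytopathogenicity. Index = 50% cytotoxicity concentration/EC50.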

For data set [4], the system named is Sindbis virus. The experiment in a line: Reduction of Sindbis virus infection-induced mortality rate in newborn BALB/c mouse assessed as mouse survival at 100 mg/kg administered 4 hrs before viral infection. The data set is classed as functional, organism-based. The arrangement: dose 100 mg/kg. Summed up: (§3)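 Newborn BALB/c mice (2–3 days old, ≈2 g), 11 per group, given 20 μl compound at 100 mg/kg BW 1 or 4 h before intracerebral inoculation with 20 μl medium containing 100 × LD₅₀ SINV. Survivors counted at 3, 4, 5, 6 and 7 days after inoculation.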

The subject of data set [5] is Sindbis virus. The experiment in a line: Reduction of Sindbis virus infection-induced mortality rate in newborn BALB/c mouse assessed as survivors at 100 mg/kg administered 4 hrs before infection after 7 days. Type of data set: functional. Put shortly:
(§4)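 Newborn BALB/c mice, 2–3 days old, ≈2 g, received 20 μl compound at 100 mg/kg BW 1 or 4 h before intracerebral inoculation with 20 μl containing 100 × LD50 SINV. There were 11 mice per group, with survivors counted at 3, 4, 5, 6 and 7 days.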

The test system of data set [6] is Sindbis virus. As to the kind of experiment: Antiviral activity against Sindbis virus in BHK21 cells assessed as inhibition of virus-induced cytopathogenicity. To be noted: BHK-21. Type of data set: functional, organism-based.
Data set [7] concerns Sindbis virus. As to the kind of experiment: Reduction of mortality rate in Sindbis virus-infected newborn BALB/c mouse assessed as long term survivors at 5 mg/kg. Type of data set: functional. Summed up:
as §2

In another data set the test system is Getah virus. The experiment in a line: Antiviral activity against Getah virus in BHK21 cells assessed as inhibition of virus-induced cytopathogenicity. The data set is classed as functional, organism-based. To be noted: BHK-21. Summed up:
as §1

Data set [8] has as its system Sindbis virus. As to the kind of experiment: Antiviral activity against Sindbis virus XJ160 in BHK21 cells assessed as reduction of virus-induced cytopathic effect after 24 hrs. The data set is classed as functional, organism-based. To be noted: BHK-21. Summed up: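 SINV XJ-160 (2 × 10⁵ pfu/ml, thrice plaque-purified) treated with compound for 15 min, adsorbed 1 h to BHK-21 cells at MOI 0.01 in quadruplicate; washed, fresh DMEM with 5% FBS added, cells kept at 37°C, 5% CO₂. Cytopathic morphology scored by light microscopy at 24 hpi.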

In data set [9] the test system is Tobacco mosaic virus. The experiment in a line: Inhibition of TMV U1 multiplication in tobacco BY2 protoplast at 50 nM assessed as inhibition of local lesions on Chenopodium quinoa leaves by local lesion assay after 3 days postinfection. The data set is classed as functional. To be noted: U1, 72 h. Summed up: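 TMV premixed with compound at a range of concentrations used to inoculate tobacco BY-2 protoplasts; virus multiplication then assayed by counting local lesions on the local lesion host Chenopodium quinoa.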

Data set [10] concerns Sindbis virus. The experiment in a line: Reduction of Sindbis virus infection-induced mortality rate in newborn BALB/c mouse assessed as survivors at 100 mg/kg administered 1 hr before infection after 7 days. The data set is classed as functional. Summed up:
as §4

Data set [11] has as its system Sindbis virus. As to the kind of experiment: Reduction of Sindbis virus infection-induced mortality rate in newborn BALB/c mouse assessed as mouse survival at 100 mg/kg administered 1 hr before viral infection. Type of data set: functional, organism-based. Also noted: dose 100 mg/kg. Summed up:
as §3

For data set [12], the system named is Tobacco mosaic virus. The experiment in a line: Inhibition of TMV U1 multiplication in tobacco BY2 protoplast at 10 nM assessed as local lesion size on Chenopodium quinoa leaves by local lesion assay. Type of data set: functional.
The nature of data set [13]: Selectivity index, ratio of CC50 for hamster BHK21 cells to EC50 for Sindbis virus XJ160. Type of data set: toxicity, cell-based, BHK-21. To be noted: read-out: Ratio CC50/EC50. Summed up: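 SINV XJ-160 at 2 × 10⁵ pfu/ml was premixed with compound for 15 min. It was then adsorbed 1 h to BHK-21 cells, MOI 0.01, in quadruplicate. Cells were washed and kept in DMEM/5% FBS at 37°C. CC50 was 50% inhibition of uninfected BHK-21 proliferation. Index = CC50/EC50.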

A value given as a limit tells only on which side of the number the result lay.

For orientation: EC50 means the concentration that produces a half-maximal response. As usually defined, the CC50 is the concentration that lowers cell viability or growth by half. High values mean better tolerance by the cells, low ones harm at low concentration. The inhibition is the change of the read-out against control, counted positive when it falls. Take `CO[C@@H]1C[C@H](O[C@H]2CC[C@@]3(C)C(=CC[C@H]4C(=O)OC5CO[C@]6(C)OC=C(CC[C@@H]43)[C@H]56)C2)O[C@H](C)[C@H]1O[C@H]1C[C@H](O)[C@H](O[C@@H]2C[C@@H](OC)[C@H](O[C@@H]3O[C@H](CO)[C@@H](O[C@@H]4O[C@H](CO)[C@@H](O)[C@H](O)[C@H]4O)[C@H](O)[C@H]3O)[C@@H](C)O2)[C@@H](C)O1` (stereo not given in full) [PANICULATUMOSIDE C]: the concentration giving a half-maximal response (EC50) in the data set with Reovirus sp. was more than 25000 nM; with Sindbis virus [6], 1.5 nM; in the data set on Getah virus it was 1 nM. In addition, the Activity in the data set with Sindbis virus [1] is 100%; with Sindbis virus [4], “Toxic”; with Sindbis virus [5], 30%; in the data set on Sindbis virus [7] it was 18%; in the data set on Sindbis virus [8], “Dose-dependent effect”; in the data set with Sindbis virus [10], 100%. Besides, the Activity entry in the data set on Sindbis virus [11] was “Toxic”; with Tobacco mosaic virus [12] it was 2.4 mm. In addition, it took 16500 nM to reach half-maximal cytotoxicity in data set [2] (CC50). Moreover, the selectivity ratio in [3] was found to be 16500; in data set [13] it was 11000. In addition, in the data set on Tobacco mosaic virus [9], the inhibition at 0.05 µM was 100%.

The values above are taken from ChEMBL document CHEMBL1156462, “Seco-pregnane steroids target the subgenomic RNA of alphavirus-like RNA viruses” (Proc Natl Acad Sci U S A, 2007).
